Experimental data from ChEMBL document CHEMBL3352487, “Synthesis, antibacterial activity, and biological evaluation of formyl hydroxyamino derivatives as novel potent peptide deformylase inhibitors against drug-resistant bacteria” (Eur J Med Chem, 2014).
≈ marks a conversion by molar mass, not a printed value.

Assays:
[1] = AUC (0 to infinity) in Sprague-Dawley rat at 25 mg/kg, po; assay type: ADME, organism-based; design: dose 25 mg/kg, route oral, time infinity; conditions: plasma
[2] = Stability of the compound in artificial gastric juice measured every 2 hrs for 12 hrs by HPLC analysis; assay type: ADME; conditions: simulated gi fluid
[3] = Oral bioavailability in Sprague-Dawley rat at 25 mg/kg; assay type: ADME, organism-based; conditions: in vivo
Staphylococcus aureus [4] = assay: Antimicrobial activity against methicillin-susceptible Staphylococcus aureus after 24 hrs by broth microdilution method; assay type: functional
Method in brief: (§1)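 Broth microdilution following NCCLS M7-A4; ATCC strains and clinical isolates from a provincial hospital.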

[5] = AUC (0 to t) in Sprague-Dawley rat at 5 mg/kg, iv; assay type: ADME, organism-based; design: dose 5 mg/kg, route intravenous; conditions: plasma
Escherichia coli [6] = assay: Antimicrobial activity against Escherichia coli isolate 1 after 24 hrs by broth microdilution method; assay type: functional; conditions: isolate 1, 24 h; method in brief: as §1
Escherichia coli [7] = assay: Antimicrobial activity against Escherichia coli isolate 2 after 24 hrs by broth microdilution method; assay type: functional; conditions: isolate 2, 24 h; method in brief: as §1
[8] = AUC (0 to t) in Sprague-Dawley rat at 25 mg/kg, po; assay type: ADME, organism-based; design: dose 25 mg/kg, route oral; conditions: plasma
[9] = Cmax in Sprague-Dawley rat at 25 mg/kg, po; assay type: ADME, organism-based; design: dose 25 mg/kg, route oral; conditions: in vivo
Staphylococcus aureus [10] = assay: Antimicrobial activity against methicillin-resistant Staphylococcus aureus after 24 hrs by broth microdilution method; assay type: functional
Method in brief: (§2)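 Broth microdilution following NCCLS M7-A4, using ATCC strains and clinical isolates from a provincial hospital.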

[11] = Solubility of the compound in artificial intestinal juice measured every 2 hrs for 12 hrs by HPLC analysis; assay type: physicochemical; conditions: simulated gi fluid
[12] = AUC (0 to infinity) in Sprague-Dawley rat at 5 mg/kg, iv; assay type: ADME, organism-based; design: time infinity, dose 5 mg/kg, route intravenous; conditions: plasma
Staphylococcus aureus [13] = assay: Antimicrobial activity against Staphylococcus aureus after 24 hrs by broth microdilution method; assay type: functional; method in brief: as §1
[14] = Volume of distribution at steady state in Sprague-Dawley rat at 5 mg/kg, iv; assay type: ADME, organism-based; design: dose 5 mg/kg, route intravenous; conditions: in vivo, read-out: Vdss
[15] = Stability of the compound in artificial intestinal juice measured every 2 hrs for 12 hrs by HPLC analysis; assay type: physicochemical; conditions: simulated gi fluid
[16] = Clearance in Sprague-Dawley rat at 5 mg/kg, iv; assay type: ADME, organism-based; design: dose 5 mg/kg, route intravenous; conditions: in vivo
[17] = tested on: Staphylococcus epidermidis; assay: Antimicrobial activity against Staphylococcus epidermidis after 24 hrs by broth microdilution method; assay type: functional; method in brief: as §1
[18] = Solubility of the compound in artificial gastric juice measured every 2 hrs for 12 hrs by HPLC analysis; assay type: ADME; conditions: simulated gi fluid
[19] = Mean residence time (0 to t) in Sprague-Dawley rat at 25 mg/kg, po; assay type: ADME, organism-based; design: dose 25 mg/kg, route oral; conditions: in vivo
hERG (KCNH2) [20] = target: T1, hERG (KCNH2) (Homo sapiens, UniProt Q12809); assay: Inhibition of human ERG at 10 uM
[21] = Mean residence time (0 to t) in Sprague-Dawley rat at 5 mg/kg, iv; assay type: ADME, organism-based; design: dose 5 mg/kg, route intravenous; conditions: in vivo
[22] = Half life in Sprague-Dawley rat at 5 mg/kg, iv; assay type: ADME, organism-based; design: dose 5 mg/kg, route intravenous; conditions: in vivo
[23] = Tmax in Sprague-Dawley rat at 25 mg/kg, po; assay type: ADME, organism-based; design: dose 25 mg/kg, route oral; conditions: in vivo
hERG (KCNH2) [24] = target: T1, hERG (KCNH2); assay: Inhibition of human ERG at 1 uM
[25] = Half life in Sprague-Dawley rat at 25 mg/kg, po; assay type: ADME, organism-based; design: dose 25 mg/kg, route oral; conditions: in vivo
Staphylococcus aureus [26] = assay: Antimicrobial activity against Staphylococcus aureus OXFORD after 24 hrs by broth microdilution method; assay type: functional; method in brief: as §2
Enterococcus faecalis = assay: Antimicrobial activity against Enterococcus faecalis Isolate 1 after 24 hrs by broth microdilution method; assay type: functional; conditions: Isolate 1, 24 h; method in brief: as §1
Staphylococcus aureus [27] = assay: Antimicrobial activity against Staphylococcus aureus WCUH29 after 24 hrs by broth microdilution method; assay type: functional; conditions: WCUH29, 24 h; method in brief: as §1
Enterococcus faecium = assay: Antimicrobial activity against Enterococcus faecium X7501 after 24 hrs by broth microdilution method; assay type: functional; conditions: X7501, 24 h; method in brief: as §1
Streptococcus pneumoniae [28] = assay: Antimicrobial activity against Streptococcus pneumoniae ERY2 after 24 hrs by broth microdilution method; assay type: functional; conditions: ERY2, 24 h; method in brief: as §1
Streptococcus pyogenes [29] = assay: Antimicrobial activity against Streptococcus pyogenes 1307006P after 24 hrs by broth microdilution method; assay type: functional; method in brief: as §1
Streptococcus pyogenes [30] = assay: Antimicrobial activity against Streptococcus pyogenes 1308007P after 24 hrs by broth microdilution method; assay type: functional; method in brief: as §1
Haemophilus influenzae [31] = assay: Antimicrobial activity against Haemophilus influenzae H128 after 24 hrs by broth microdilution method; assay type: functional; conditions: H128, 24 h; method in brief: as §1
Haemophilus influenzae [32] = assay: Antimicrobial activity against AcrA-deficient Haemophilus influenzae H128 after 24 hrs by broth microdilution method; assay type: functional; conditions: H128, 24 h; method in brief: as §1
Streptococcus pneumoniae [33] = assay: Antimicrobial activity against Streptococcus pneumoniae N1387 after 24 hrs by broth microdilution method; assay type: functional; conditions: N1387, 24 h; method in brief: as §1
Escherichia coli [34] = assay: Antimicrobial activity against Escherichia coli isolate 3 after 24 hrs by broth microdilution method; assay type: functional; conditions: isolate 3, 24 h; method in brief: as §1
Streptococcus pneumoniae [35] = assay: Antimicrobial activity against Streptococcus pneumoniae 1629 after 24 hrs by broth microdilution method; assay type: functional; conditions: Streptococcus pneumoniae, 1629, 24 h; method in brief: as §1
Haemophilus influenzae [36] = assay: Antimicrobial activity against Haemophilus influenzae Q1 after 24 hrs by broth microdilution method; assay type: functional; conditions: Q1, 24 h; method in brief: as §1
Moraxella catarrhalis = assay: Antimicrobial activity against Moraxella catarrhalis 1502 after 24 hrs by broth microdilution method; assay type: functional; conditions: Moraxella catarrhalis, 1502, 24 h; method in brief: as §1

T1 sequence (Q12809 whole entry): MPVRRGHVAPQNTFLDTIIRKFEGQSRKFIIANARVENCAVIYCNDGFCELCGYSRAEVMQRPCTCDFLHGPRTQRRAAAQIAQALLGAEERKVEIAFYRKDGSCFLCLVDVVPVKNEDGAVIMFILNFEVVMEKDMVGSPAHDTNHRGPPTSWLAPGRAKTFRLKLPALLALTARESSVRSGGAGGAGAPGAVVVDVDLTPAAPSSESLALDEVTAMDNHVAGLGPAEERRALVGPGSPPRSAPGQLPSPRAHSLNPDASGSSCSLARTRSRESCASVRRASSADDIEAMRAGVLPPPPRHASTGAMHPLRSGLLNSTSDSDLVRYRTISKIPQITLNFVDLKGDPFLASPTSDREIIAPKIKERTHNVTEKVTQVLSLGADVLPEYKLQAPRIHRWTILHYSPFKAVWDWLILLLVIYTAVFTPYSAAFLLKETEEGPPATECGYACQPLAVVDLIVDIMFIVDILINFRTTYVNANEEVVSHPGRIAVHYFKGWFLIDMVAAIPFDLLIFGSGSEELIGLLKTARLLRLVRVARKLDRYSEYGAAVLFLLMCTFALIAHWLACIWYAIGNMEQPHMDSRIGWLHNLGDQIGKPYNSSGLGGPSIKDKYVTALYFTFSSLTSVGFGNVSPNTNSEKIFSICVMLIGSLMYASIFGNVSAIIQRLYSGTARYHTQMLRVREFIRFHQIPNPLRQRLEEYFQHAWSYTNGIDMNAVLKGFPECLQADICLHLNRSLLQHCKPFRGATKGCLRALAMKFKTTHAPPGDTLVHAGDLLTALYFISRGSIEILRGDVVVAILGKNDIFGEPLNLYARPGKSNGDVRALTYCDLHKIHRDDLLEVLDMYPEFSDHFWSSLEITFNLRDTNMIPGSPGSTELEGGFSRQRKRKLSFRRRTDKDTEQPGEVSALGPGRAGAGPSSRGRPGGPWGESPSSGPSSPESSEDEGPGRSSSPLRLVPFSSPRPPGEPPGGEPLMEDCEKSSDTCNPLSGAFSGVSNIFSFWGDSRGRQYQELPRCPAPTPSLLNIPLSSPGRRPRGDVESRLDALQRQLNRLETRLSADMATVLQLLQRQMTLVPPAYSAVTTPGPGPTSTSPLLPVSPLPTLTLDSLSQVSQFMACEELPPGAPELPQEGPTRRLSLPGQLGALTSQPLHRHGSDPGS

Q: What does the source list for `CCCC[C@H](CN(O)C=O)C(=O)N1CC=C[C@H]1C(=O)Nc1ncc(C)s1`?
A: AUC(0-inf) [1]: 21900 ng·h/mL; Stability [2]: Stable; bioavailability [3]: 88.7%; MIC (Staphylococcus aureus [4]): 0.25 µg/mL (≈ 0.657 µM); AUC(0-t) [5]: 4920 ng·h/mL; MIC (Escherichia coli [6]): 32 µg/mL (≈ 84.1 µM); MIC (Escherichia coli [7]): 16 µg/mL (≈ 42.1 µM); AUC(0-t) [8]: 21800 ng·h/mL; Cmax [9]: 12400 ng/mL; MIC (Staphylococcus aureus [10]): 0.125 µg/mL (≈ 0.329 µM); solubility [11]: soluble; AUC(0-inf) [12]: 4930 ng·h/mL; MIC (Staphylococcus aureus [13]): 0.0625 µg/mL (≈ 0.164 µM); Vd [14]: 1.01 L/kg; Stability [15]: Stable; clearance [16]: 17 mL/min/kg; MIC [17]: 0.25 µg/mL (≈ 0.657 µM); solubility [18]: soluble; MRT last [19]: 2.45 h; inhibition at 10 µM (hERG (KCNH2) [20]): 5.5%; MRT last [21]: 0.952 h; half-life [22]: 4.08 h; Tmax [23]: 0.625 h; inhibition at 1 µM (hERG (KCNH2) [24]): 5.7%; half-life [25]: 2.56 h

Q: With `C=C1C[C@@H](C(=O)Nc2ccc(F)cn2)N(C(=O)[C@H](CCCC)CN(O)C=O)C1` as the compound, how does the MIC (Staphylococcus aureus [26]) read?
A: Its MIC is 4 µg/mL (≈ 10.2 µM).

Q: What about the MIC (Enterococcus faecalis) of the same compound?
A: The MIC was 32 µg/mL (≈ 81.5 µM).

Q: What about the MIC (Staphylococcus aureus [27]) of the same compound?
A: The MIC was 0.5 µg/mL (≈ 1.27 µM).

Q: What about the MIC (Enterococcus faecium) of the same compound?
A: The MIC was 4 µg/mL (≈ 10.2 µM).

Q: What about the MIC (Staphylococcus aureus [4]) of the same compound?
A: The MIC was 1 µg/mL (≈ 2.55 µM).

Q: And the MIC (Streptococcus pneumoniae [28])?
A: The MIC was 8 µg/mL (≈ 20.4 µM).

Q: And the MIC (Streptococcus pyogenes [29])?
A: Its MIC is 4 µg/mL (≈ 10.2 µM).

Q: What about the MIC (Escherichia coli [6]) of the same compound?
A: Its MIC is 32 µg/mL (≈ 81.5 µM).

Q: And the MIC (Escherichia coli [7])?
A: Its MIC is greater than 64 µg/mL.

Q: What about the MIC (Streptococcus pyogenes [30]) of the same compound?
A: The MIC was 4 µg/mL (≈ 10.2 µM).

Q: And the MIC (Haemophilus influenzae [31])?
A: The MIC was 16 µg/mL (≈ 40.8 µM).

Q: And the MIC (Staphylococcus aureus [10])?
A: The MIC was 0.125 µg/mL (≈ 0.319 µM).

Q: And the MIC (Staphylococcus aureus [13])?
A: Its MIC is 0.5 µg/mL (≈ 1.27 µM).

Q: What about the MIC [17] of the same compound?
A: Its MIC is 0.25 µg/mL (≈ 0.637 µM).

Q: What about the MIC (Haemophilus influenzae [32]) of the same compound?
A: The MIC was 0.5 µg/mL (≈ 1.27 µM).

Q: What about the MIC (Streptococcus pneumoniae [33]) of the same compound?
A: Its MIC is 4 µg/mL (≈ 10.2 µM).

Q: And the MIC (Escherichia coli [34])?
A: Its MIC is greater than 64 µg/mL.

Q: What about the MIC (Streptococcus pneumoniae [35]) of the same compound?
A: The MIC was 16 µg/mL (≈ 40.8 µM).

Q: And the MIC (Haemophilus influenzae [36])?
A: Its MIC is 16 µg/mL (≈ 40.8 µM).

Q: What about the MIC (Moraxella catarrhalis) of the same compound?
A: Its MIC is 0.25 µg/mL (≈ 0.637 µM).
